# HDAC3 inhib: blocks human histone deacetylase 3 | recombinant HDAC3, fluorogenic peptide/trypsin coupled, fluorescence | inhibition, % at 8.3 µM | 320,000 tested, 0.15% active | AID 2718; in the data active = inhibition above about 26%, passing the limit was not always enough; inconclusive = no clear call, values can overlap the other calls
# ALR inh: human ALR oxidase inhibition via reduced H2O2; purified ALR, DTT oxidation, H2O2 HRP-luminol luminescence; inhibition, % (test concentration not listed); 290,000 tested, 3.8% active; AID 485317;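 active = mean replicate inhibition above about 79%, with every replicate also reaching it, limit read from the data; inconclusive = only one of the two criteria met; inactive = mean below limit and not every replicate reaching it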
# FAS-TE inh: FAS thioesterase (human) inhibition | recombinant FAS-TE, OMFH fluorogenic substrate, fluorescence endpoint | inhibition, % at 15 µM | 360,000 tested, 0.67% active;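 active = compounds whose normalised, plate-corrected inhibition of enzyme fluorescence in the single-dose primary screen is 50% or more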;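 note: 0% = DMSO with enzyme and 100% = substrate without enzyme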
# Target sequence (P49327 whole entry, looked up): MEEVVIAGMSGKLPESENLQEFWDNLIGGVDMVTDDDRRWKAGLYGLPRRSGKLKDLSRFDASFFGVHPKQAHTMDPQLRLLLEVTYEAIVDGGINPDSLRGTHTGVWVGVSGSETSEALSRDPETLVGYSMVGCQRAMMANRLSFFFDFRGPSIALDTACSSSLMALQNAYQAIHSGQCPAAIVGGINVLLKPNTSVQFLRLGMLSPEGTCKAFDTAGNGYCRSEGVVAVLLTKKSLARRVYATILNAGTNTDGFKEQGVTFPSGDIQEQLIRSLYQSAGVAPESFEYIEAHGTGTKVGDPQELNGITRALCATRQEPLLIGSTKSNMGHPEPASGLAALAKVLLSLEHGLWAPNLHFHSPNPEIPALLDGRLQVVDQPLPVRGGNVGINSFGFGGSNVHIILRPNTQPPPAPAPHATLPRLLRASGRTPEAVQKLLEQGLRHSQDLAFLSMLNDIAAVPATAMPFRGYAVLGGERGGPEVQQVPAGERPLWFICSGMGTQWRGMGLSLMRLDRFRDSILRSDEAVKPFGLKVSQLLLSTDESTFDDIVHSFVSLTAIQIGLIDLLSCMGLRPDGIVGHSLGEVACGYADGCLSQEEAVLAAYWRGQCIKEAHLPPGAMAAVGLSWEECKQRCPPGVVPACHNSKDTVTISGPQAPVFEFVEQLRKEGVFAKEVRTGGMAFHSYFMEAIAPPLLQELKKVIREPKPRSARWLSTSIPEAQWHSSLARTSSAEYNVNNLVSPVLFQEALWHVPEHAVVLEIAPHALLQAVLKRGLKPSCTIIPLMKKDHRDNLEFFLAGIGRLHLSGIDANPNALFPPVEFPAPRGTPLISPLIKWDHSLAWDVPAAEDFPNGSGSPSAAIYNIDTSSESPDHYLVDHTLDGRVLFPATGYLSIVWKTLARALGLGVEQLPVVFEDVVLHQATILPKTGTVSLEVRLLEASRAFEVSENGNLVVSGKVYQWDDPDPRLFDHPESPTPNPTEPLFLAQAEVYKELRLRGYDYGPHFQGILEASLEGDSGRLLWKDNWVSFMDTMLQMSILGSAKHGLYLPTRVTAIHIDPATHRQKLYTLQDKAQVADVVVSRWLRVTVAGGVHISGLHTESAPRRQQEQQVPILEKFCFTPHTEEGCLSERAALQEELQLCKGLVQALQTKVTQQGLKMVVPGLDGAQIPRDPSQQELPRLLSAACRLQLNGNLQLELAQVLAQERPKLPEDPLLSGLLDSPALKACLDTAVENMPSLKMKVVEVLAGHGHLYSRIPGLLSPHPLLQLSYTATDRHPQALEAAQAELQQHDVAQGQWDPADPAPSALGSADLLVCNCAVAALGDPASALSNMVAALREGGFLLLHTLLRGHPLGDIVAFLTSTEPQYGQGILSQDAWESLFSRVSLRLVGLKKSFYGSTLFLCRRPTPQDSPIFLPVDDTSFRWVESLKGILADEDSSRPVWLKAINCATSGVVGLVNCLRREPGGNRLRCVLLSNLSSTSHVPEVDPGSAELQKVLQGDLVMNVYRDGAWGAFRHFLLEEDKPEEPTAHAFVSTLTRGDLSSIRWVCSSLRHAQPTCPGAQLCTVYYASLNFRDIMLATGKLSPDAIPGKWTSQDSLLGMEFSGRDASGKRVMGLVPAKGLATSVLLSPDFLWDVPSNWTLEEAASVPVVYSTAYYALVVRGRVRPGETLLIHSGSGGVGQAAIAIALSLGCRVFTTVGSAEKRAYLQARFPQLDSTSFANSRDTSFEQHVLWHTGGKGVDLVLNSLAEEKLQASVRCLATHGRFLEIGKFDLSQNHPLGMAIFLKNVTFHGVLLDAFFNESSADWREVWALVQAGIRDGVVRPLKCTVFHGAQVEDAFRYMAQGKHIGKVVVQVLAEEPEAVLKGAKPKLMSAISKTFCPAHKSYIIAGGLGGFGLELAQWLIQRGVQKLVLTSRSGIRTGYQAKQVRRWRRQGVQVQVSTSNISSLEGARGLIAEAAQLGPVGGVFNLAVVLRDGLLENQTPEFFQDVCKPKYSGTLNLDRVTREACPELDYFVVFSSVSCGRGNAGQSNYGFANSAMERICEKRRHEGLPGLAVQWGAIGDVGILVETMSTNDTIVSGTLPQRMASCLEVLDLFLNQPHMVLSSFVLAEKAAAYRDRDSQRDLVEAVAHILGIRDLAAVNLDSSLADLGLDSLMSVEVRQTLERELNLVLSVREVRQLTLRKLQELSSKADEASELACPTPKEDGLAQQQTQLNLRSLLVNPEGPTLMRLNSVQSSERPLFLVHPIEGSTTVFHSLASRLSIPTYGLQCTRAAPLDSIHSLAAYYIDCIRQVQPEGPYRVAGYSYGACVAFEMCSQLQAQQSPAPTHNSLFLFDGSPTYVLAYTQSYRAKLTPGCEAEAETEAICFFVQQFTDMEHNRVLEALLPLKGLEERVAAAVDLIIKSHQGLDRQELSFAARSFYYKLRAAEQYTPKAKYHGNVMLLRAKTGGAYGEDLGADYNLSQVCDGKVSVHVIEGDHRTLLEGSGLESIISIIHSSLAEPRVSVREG
# PfM18AAP inh: blocks P. falciparum M18 aspartyl aminopeptidase; recombinant PfM18AAP, H-Glu-NHMec fluorogenic cleavage; inhibition, % at 7.35 µM; 290,000 tested, 1.2% active;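 active = inhibition above the campaign mean inhibition over all tested compounds plus 3 SD, cut at about 28% in these data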;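 note: 0% = plate median of test compound wells and 100% = 2 mM ZnCl2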
# UCH37 inh: inhibitors of human deubiquitinating enzyme UCH37; Q9Y5K5; purified proteasome/UCH37, Ub-AMC cleavage fluorescence; inhibition, % (test concentration not listed); 330,000 tested, 0.33% active; AID 588478;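 active = mean inhibition over replicate wells above about 20%, limit read from the data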;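 note: 0% = compound-free wells with enzyme and 100% = wells lacking proteasome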
#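 Material: human UCH37 enzyme supplied as purified proteasome complex. Measure: % inhibition of Ub-AMC cleavage fluorescence. Medium: pH 7.4 Tris-HCl (50 mM) with ovalbumin, ATP-MgCl2, DTT. Times: 30 min preincubation with enzyme, 25 min cleavage at room temperature. Detection: AMC fluorescence intensity at 355/460 nm.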
# Rtt109 HAT inh: blocks Candida albicans Rtt109/Vps75 acetyltransferase activity | AID 540336 | 330,000 tested, 0.16% active | purified Rtt109/Vps75, ThioGlo CoA-SH fluorescence, 4 h | inhibition, % at 34.9 µM;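 active = inhibition of at least 50% in every replicate; inconclusive = best replicate reaches 50% inhibition but some replicates fall short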
# FAS-TE inh conf: FAS thioesterase (human) inhibition, confirmation; AID 624325; inhibition, % at 15 µM; recombinant FAS-TE, OMFH fluorogenic substrate, fluorescence; 2,300 tested, 45% active; shares compounds with FAS-TE inh;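 active = compounds inhibiting the enzyme by at least 50% at 15 µM in any one of the replicates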;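 note: 0% = enzyme with DMSO only and 100% = wells lacking enzyme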
# Active calls of the source: *; ? = inconclusive; / = no result shown. Rows were chosen to be rich in hits. Some 4.6% of all compounds tested hit in one or more screens of this group.
SMILES,HDAC3 inhib,ALR inh,FAS-TE inh,PfM18AAP inh,UCH37 inh,Rtt109 HAT inh,FAS-TE inh conf
CN(C)S(=O)(=O)c1ccc(-c2csc(-c3cccnc3)n2)cc1,2,-36,75*,-13,3,/,78*
COc1cc(C=Nn2nnnc2N)ccc1OCC#N,/,/,/,/,-4,/,/
O=C(Nc1ccc(C(=O)O)cc1)/C(=C\c1ccc([N+](=O)[O-])cc1)NC(=O)c1ccc(Br)cc1,5,-12,82*,-6,8,2,91*
Cc1ccc2c(c1)[C@H]1[C@H](CO2)[C@H](c2ccccc2)[C@]2(C)C(=O)Nc3ccc(F)cc3C(=O)N12,/,/,83*,/,1,0,44
O=C(CSc1nc2nc3c(cc2c(=O)n1-c1ccccc1)CCCC3)Nc1cccc2ccccc12,-1,-11,63*,-3,-1,3,17
CC1(c2ccccc2)CC(C)(C)N2C(=O)/C(=C3\SC(=S)NC3=O)c3cccc1c32 (stereo unspecified),-5,-26,78*,-9,4,10,10
COc1ccc(NC(=S)N2CCN(c3ccc4c(c3)C3CCN(C(=O)OCc5ccccc5)C4C3)CC2)c(OC)c1 (stereo unspecified),/,/,57*,/,/,/,11
CC(=NNC(=O)CNC(=O)c1ccccc1)c1ccc(C)cc1,/,/,/,/,2,/,/
CCc1cccc(C)c1NC(=O)CON=C(C)c1cc2ccccc2o1,/,/,/,/,4,/,/
COc1ccc2c(c1)OC[C@H]1[C@H]2N2C(=O)c3cc(Cl)ccc3NC(=O)[C@@]2(C)[C@H]1c1ccccc1,-1,-14,67*,/,2,0,17
O=C(CSc1cccc2cccnc12)NN=Cc1ccc(O)cc1,/,/,/,/,-5,/,/
O=C(Cn1c(=O)c2c(ncn2Cc2ccccc2)n(Cc2ccccc2)c1=O)N1CCc2ccccc21,?,2,66*,-7,6,-4,22
COc1ccccc1N1CCN(C2CC(=O)N(c3ccc(F)cc3)C2=O)CC1 (stereo unspecified),0,14,-3,-10,6,16,/
COC(=O)NN=Cc1ccccc1OC/C=C/c1ccccc1,/,/,/,/,1,/,/
O=C(ON=C1CCCc2ccccc21)C1CC1,/,/,/,/,-1,/,/
CCCCNC(=O)c1onc(CSc2ccccc2)c1C(=O)O,3,19,-8,-1,3,-14,/
CCCC12CN(C(=O)c3ccc([N+](=O)[O-])cc3)CC(C)(CN(C(=O)c3ccc([N+](=O)[O-])cc3)C1)C2=O,0,4,55*,-4,6,/,62*
CCOc1cnn(-c2cc(Oc3ccc(C)cc3)ncn2)c(=O)c1Cl,2,2,-2,3,3,6,/
Cc1ccc(NS(=O)(=O)c2cccc(C(=O)N/N=C/c3c(C)nn(-c4ccccc4)c3N3CCCC3)c2)c(C)c1,0,-21,51*,-7,/,-1,19
Cc1ccc(C(=O)Oc2cccc(-n3cnnn3)c2)cc1,1,-2,31,0,1,-13,/
Cc1ccc(C(=O)NCCNc2ncc(C(F)(F)F)cc2Cl)cc1[N+](=O)[O-],7,-6,55*,0,1,20,60*
O=C1C(Cl)=C(N2CCOCC2)C(=O)N1c1cccc(C(F)(F)F)c1,-2,12,22,19,8,?,/
Clc1ccc(-c2ccc(C=NNc3nncc(-c4ccccc4)n3)o2)cc1,/,/,/,/,10,/,/
Cc1cccnc1Nc1nc(-c2ccc(F)cc2)cs1,2,-4,26,-2,2,-7,/
O=[N+]([O-])c1c(Nc2ccccc2O)cc(Cl)c2nonc12,7,70,65*,1,12,-7,53*
SMILES,HDAC3 inhib,ALR inh,FAS-TE inh,PfM18AAP inh,UCH37 inh,Rtt109 HAT inh,FAS-TE inh conf
C=CCC[C@@H](Cc1ccc(F)cc1)C(=O)OC[C@H](Cc1c[nH]c2ccccc12)NC(=O)[C@H](CC=C)CC(=O)NCCO,32*,3,57*,/,5,13,68*
C[C@@]12C(=O)Nc3cc(F)ccc3C(=O)N1[C@H]1c3ccccc3OC[C@@H]1[C@@H]2c1ccccc1,-9,6,69*,/,/,6,48*
COCCNC(=S)NN=Cc1ccc(OCc2ccc(C(=O)OC)cc2)c(OC)c1,/,/,/,/,-6,/,/
COC(=O)c1ccccc1NC(=S)N(Cc1ccc2c(c1)OCO2)Cc1cc2cc(OC)ccc2[nH]c1=O,6,0,68*,6,0,-2,31
C[C@H](CO)N1C[C@H](C)[C@@H](CN(C)C(=O)NC2CCCCC2)Oc2c(NC(=O)Nc3ccccc3)cccc2C1=O,7,2,66*,/,3,10,77*
COc1ccc(C(=O)CN(CCC(=O)O)S(=O)(=O)c2ccc([N+](=O)[O-])cc2)cc1,-1,/,71*,/,6,0,80*
CCCC(=O)NC1=C(Cl)C(=O)c2ccccc2C1=O,/,/,53*,/,/,2,56*
CN(C)c1ccc(/C=N/NC(=O)CCCCCNC(=O)c2ccccc2)cc1,/,/,-3,-8,/,-3,/
Nc1nc(N2CCN(Cc3ccccc3)CC2)n[nH]1,-3,?,1,24,3,13,/
Cc1ccc(S(=O)(=O)Nc2cccc(-c3ccc4nncn4n3)c2)cc1,/,/,54*,/,4,-3,51*
COc1cccc(C=Nn2c(C3CCCCC3)n[nH]c2=S)c1OC,/,/,/,/,3,/,/
CC1CCN(Cc2c(C(=O)NN=Cc3cccc(C(F)(F)F)c3)nnn2-c2nonc2N)CC1,/,/,/,/,2,/,/
CC(C)Cn1c(N)c(C(=O)COC(=O)c2cc(-c3ccccc3)nc3ccccc23)c(=O)n(C)c1=O,-1,-9,51*,1,-1,-3,14
C=CCn1cc(C(=O)NCc2ccco2)c(=O)c2cc(S(=O)(=O)N3CCCCCC3)ccc21,17,49,61*,10,3,-9,70*
CCOC(=O)c1c(-c2ccccc2)csc1NC(=O)c1cc(S(=O)(=O)N2CCOCC2)ccc1C,-3,-7,52*,1,-6,-3,17
CNC(=S)Nc1ccc(Br)cc1,-3,/,-15,16,3,2,/
O=C(O)c1cc(-c2ccc(/C=N/NC(=S)Nc3ccccc3)o2)ccc1Cl,-3,15,50*,14,/,35,55*
